Source: PubChem BioAssay
S100A4 inh HTS – S100A4-myosin IIA interaction inhibition. P26447. inhibition, % at 10.7 µM. AID 652163. hit rate 0.14% among 360,000. S100A4/TAMRA-MyoIIA peptide fluorescence polarization;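 active = mean inhibition of at least 70% across replicates, with every replicate also reaching that level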
Target sequence (P26447 whole entry, looked up): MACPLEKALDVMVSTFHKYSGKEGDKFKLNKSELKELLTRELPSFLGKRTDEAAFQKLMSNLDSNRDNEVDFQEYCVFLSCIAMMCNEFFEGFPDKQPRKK
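System – human S100A4 monomer protein, biochemical binding assay · Buffer or medium – Calcium-containing HEPES buffer, pH 7.2 · Timing – 5 min between mix addition and reading · Also added – TAMRA-labelled myosin IIA heavy-chain peptide probe, 5 nM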
CRFR2-BP antag – blocks CRF-induced signaling of the CRF-BP/CRF-R2 complex | HEK293 CRF-R2/CRF-BP, CRF-induced calcium fluorescence | hit rate 0.59% among 350,000 | inhibition, % at 11.8 µM;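 active = inhibition of the ligand-induced calcium signal above about 50% at the single tested concentration, limit read from the data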
PKA-R2B activ – activates the human PKA-R2B holoenzyme complex. PKA-R2B holoenzyme dissociation, Cy5-IP20 fluorescence polarization; R2B truncated from residue 108, S112A mutant; 0% DMSO only, 100% 113 µM cGMP. AID 504700. hit rate 0.079% among 340,000. P22694+P31323. activation, % at 11.4 µM;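 active = activation above a cutoff set at the mean over all compounds plus 3 SD, cut at about 18% in these data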;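 also: higher means more holoenzyme dissociation and a rise in polarization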
PKA-R1A activ – activators of PKA-R1A complex | hit rate 0.083% among 340,000 | PKA-R1A dissociation, Cy5-IP20 fluorescence polarization; scaled: DMSO 0%, 113 µM cGMP 100% | activation, % at 11.4 µM;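 active = percent activation above the mean of all tested compounds plus 3 SD, cut at about 19% in these data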;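 also: higher means more PKAc released from R1A so a rise in polarization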
SIRT5 block – blocks human SIRT5 desuccinylation of peptide; Q9NXA8; AID 652115; Purified SirT5, succinyl-peptide AMC, trypsin-coupled fluorescence; hit rate 1.1% among 330,000; inhibition, % at 15 µM; in the data active = inhibition above about 15%
Target sequence (Q9NXA8 whole entry, looked up): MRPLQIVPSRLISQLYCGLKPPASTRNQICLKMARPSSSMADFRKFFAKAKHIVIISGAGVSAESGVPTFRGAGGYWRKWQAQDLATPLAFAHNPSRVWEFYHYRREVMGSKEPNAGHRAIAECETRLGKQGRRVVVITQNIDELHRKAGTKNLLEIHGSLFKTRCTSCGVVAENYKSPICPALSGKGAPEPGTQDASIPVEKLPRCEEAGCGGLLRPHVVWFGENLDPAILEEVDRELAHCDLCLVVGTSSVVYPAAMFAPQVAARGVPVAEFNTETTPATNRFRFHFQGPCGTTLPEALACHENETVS
Numbers without * were called inactive. Only some compounds are listed: those with a hit (about 1.5% of all), similar ones and a draw of the others.

Screening COc1ccc([N+](=O)[O-])cc1NC(=O)CCN1CCN(C)CC1 returned S100A4 inh HTS 3, CRFR2-BP antag -15, PKA-R2B activ -4, PKA-R1A activ -8 and SIRT5 block 0.
For O=C(Nc1cccc(F)c1)N1CC(=O)N2[C@@H](CO)[C@@H](c3ccc(-c4ccc(F)cc4)cc3)[C@@H]2C1 the results were S100A4 inh HTS -7 and SIRT5 block -1.
Screening COc1ccc(CN(C)C[C@@H]2Oc3ccc(NC(=O)Cc4ccccc4)cc3CC(=O)N([C@H](C)CO)C[C@@H]2C)cc1 returned S100A4 inh HTS -5 and SIRT5 block 1.
C[C@H](CO)N1C[C@H](C)[C@H](CN(C)S(=O)(=O)c2cn(C)cn2)Oc2ccc(NS(=O)(=O)c3cccs3)cc2C1=O was read as S100A4 inh HTS 3 and SIRT5 block 15*.
For COc1ccc(NC(=O)/C=C/c2ccc(Br)o2)cn1 the results were S100A4 inh HTS -2, CRFR2-BP antag -6, PKA-R2B activ 3, PKA-R1A activ 7 and SIRT5 block 34*.
For NNC(=S)NC1CCS(=O)(=O)C1 (stereo not drawn) the results were S100A4 inh HTS -5, CRFR2-BP antag 108* and SIRT5 block -3.
`COc1cccc(C(=O)/C=C/Nc2ccc(S(=O)(=O)Nc3onc(C)c3C)cc2)c1` gave S100A4 inh HTS 0, CRFR2-BP antag 23, PKA-R2B activ -8, PKA-R1A activ -3 and SIRT5 block 0.
COc1ccc(CCNC(=O)c2cc(C3CC3)on2)cc1OC was read as S100A4 inh HTS 1, CRFR2-BP antag 26, PKA-R2B activ 6, PKA-R1A activ 6 and SIRT5 block -5.
Screening Cc1ccc(S(=O)(=O)N2C[C@@H]3CCCC[C@@H]3[C@@H](C)[C@H]2c2cn(Cc3ccccc3)c3ncccc23)cc1 returned S100A4 inh HTS 1, CRFR2-BP antag 0, PKA-R2B activ 4, PKA-R1A activ -2 and SIRT5 block 22*.
Screening C[C@H](CO)N1C[C@H](C)[C@H](CN(C)S(=O)(=O)c2cn(C)cn2)OCCCC[C@H](C)Oc2ccc(NC(=O)c3ccccc3)cc2C1=O returned S100A4 inh HTS 8 and SIRT5 block 0.
CC1CC(NC(=O)c2cc3c(=O)n4ccccc4nc3n2C)CC(C)(C)C1 (stereo not drawn) was read as S100A4 inh HTS 0, CRFR2-BP antag -18, PKA-R2B activ 6, PKA-R1A activ 2 and SIRT5 block 15*.
O=C(c1ccccc1)c1nn(-c2ccc(Cl)cc2)cc1C(=O)c1cc2ccccc2oc1=O was read as CRFR2-BP antag 101*, PKA-R2B activ -13 and PKA-R1A activ -11.
`CN(C)CC(=O)N1[C@@H]2c3ccc(-c4ccc(F)cc4)c(=O)n3C[C@@H]2[C@@H](CO)[C@@H]1C(=O)NC1CCC1` gave S100A4 inh HTS -1 and SIRT5 block -13.
C[C@@H]1CN([C@H](C)CO)C(=O)c2cc(N(C)C)ccc2O[C@H]1CN(C)C(=O)Nc1ccc(F)cc1 was read as S100A4 inh HTS -31 and SIRT5 block 34*.
For C[C@H](CO)N1C[C@H](C)[C@H](CN(C)S(=O)(=O)c2ccc(F)cc2)Oc2ccc(NC(=O)Nc3ccc(C(F)(F)F)cc3)cc2CC1=O the results were S100A4 inh HTS 0 and SIRT5 block 8.
Screening O=C1Nc2ccccc2N(C(=O)c2ccc3ccccc3c2)C1c1nc2ccccc2[nH]1 (stereo not drawn) returned S100A4 inh HTS 7 and SIRT5 block 16*.
Screening CN(C)C(=O)c1cccc(-c2ccccc2[C@H]2[C@@H](C#N)N(C(=O)C3CC3)[C@@H]2CO)c1 returned S100A4 inh HTS 5 and SIRT5 block 29*.
`COc1ccc(CN(C)C[C@H]2Oc3c(NC(=O)Nc4ccc(C(F)(F)F)cc4)cccc3C(=O)N([C@H](C)CO)C[C@@H]2C)cc1` gave S100A4 inh HTS 4 and SIRT5 block -5.
